# Assay results taken from the array DNA melting data of Ke et al. (doi:10.1101/2024.01.08.574731).
# Legend:
# [1] = folding enthalpy; higher = less favourable; fluorescence melt of hairpins on a sequencing array, two-state fit; settings: sodium 0.088 M
# How it was run: (§1)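 Melting temperature and folding enthalpy were obtained by bootstrapped two-state fitting. Fits used Cy3 fluorescence of library hairpins with annealed Cy3 and quencher oligos on a sequenced MiSeq flow cell, imaged in 50 mM Na-HEPES pH 8.0, 25 mM NaCl in 2.5 °C steps up to 60 °C and normalised to pre-quench Cy3 and control constructs. Four replicates were combined by inverse-variance weighting, and fitted temperatures were raised by 9.35 °C to match UV melts.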
# [2] = melting temperature; fluorescence melt of hairpins on a sequencing array, two-state fit, raised by 9.35 °C to match UV melts; settings: sodium 0.088 M
# How it was run: as §1
Sequence,folding enthalpy [1] [kcal/mol],Tm [2] [°C]
GCTTTAGCGAAAGCTAGC (((..(((....)))))),-8.44,42.3
GATCCCTATTGGGATC ((((((....)))))),-43.1,62.8
GCCGAACGAAAGTTGGC (((.(((....)))))),-32.3,57.2
GGTGTAGGAAACTACATC (.(((((....))))).),-27.4,42.2
GGATGCCCGAAAGGGTCC (((..(((....)))))),-11,33.2
GATCGCCTCTGCGATC ((((((....)))))),-37,66.5
GCGTATGGAAACATACAC (.(((((....))))).),-15.8,36.7
GAGAAGAAATTCTC (((((....))))),-9.49,28.9
GCATGACGAAAGTCCTGC (((.(((....))).))),-34.5,51
GGCAACGAAAGTTAGCC ((((((....))).))),-37.5,53.9
GATCAGGCCCTGATC ((((((...)))))),-33.9,50.1
GTACAGGGAAACCTGCAC ((.((((....)))).)),-22.4,39.7
GCTATGGGAAACCATGGC ((.((((....)))).)),-41,50.9
GCCTACGAAAGTACCGGC ((((((....)))..))),-25.6,36.9
GCCAGGCCGAAAGGCGGC (((..(((....)))))),-18.4,64.9
TTAGTGAAAACTAA (((((....))))),-8.57,27.8
GTCTCCGAAAGGAGTGAC ((((((....)))..))),-11.2,36
GTATCACGAAAGTGCTAC (((.(((....))).))),-22.7,41.1
GAATAACGAAAGTTTTTC (((.(((....))).))),-28.6,32
GCCTGCGAAAGCAAAGGC ((((((....)))..))),-26.9,59.3
GATCATACGAATGATC ((((((....)))))),-34.4,44.7
TGCTCGAAAGAGCA (((((....))))),-17.9,67.7
GCGACGGCGAAAGCCCGC (((..(((....)))))),-16.6,58.1
GCTAATCGAAAGATAGC (((.(((....)))))),-26.4,44.6

Sequence,folding enthalpy [1] [kcal/mol],Tm [2] [°C]
GCCAGGCGAAAGCTTCGC ((.(.((....)).).)),-8.82,40.5
GCCGCGCGAAAGCGACGC ((..(((....)))..)),-11.9,55.1
GAGGAGCGAAAGCTGCTC (((.(((....))).))),-34,63.7
GCTTTGCGAAAGCTAGGC ((.(.((....)).).)),-15.7,44.7
GTTATACCGAAAGGTAAC (((..(((....)))))),-10.4,32.8
GATCAATACTTGATC ((((((...)))))),-30.4,42
GATCGAGTTGTCGATC ((((((....)))))),-39.4,52.8
GATTGGAAACAATC (((((....))))),-23.6,40.5
GATCATGTGATGATC ((((((...)))))),-31.4,47.2
GCATGGCGAAAGCCTGGC ((..(((....)))..)),-18.4,53.4
GCGTAAGAACGC ((((....)))),-15.8,49.5
GCGTGGCGAAAGCTGCGC (((..((....))..))),-40.4,67.9
GGGGTATCGAAAGATCCC (((..(((....)))))),-22.4,50.4
GCCAGCGGAAACACCGGC (((.(.(....).).))),-10.2,27.6
GCCATCCGAAAGGACGGC (((.(((....))).))),-40.2,55.7
GATCAAGGAAACTTGACC (.(((((....))))).),-18.7,29.8
GCCGACGAAAGTCCGGC ((((((....))).))),-31.1,61.2
GCGCATGGAAACACGCGC ((((.((....)).)))),-40.4,56.1
GTCGGAGGAAACCCCGAC (((((.(....).))))),-33.3,53.8
GAAACACGAAAGTGCTTC (((.(((....))).))),-22.5,43.8
GATCTGGTCCCAGATC ((((((....)))))),-39.6,54.1
GAAAGACCGAAAGGTTTC (((..(((....)))))),-11.5,28.8
GCGTGACGAAAGTCTCGC (((.(((....))).))),-39.4,67.7
GCGTGCCCACGC ((((....)))),-26.6,60.2

Sequence,folding enthalpy [1] [kcal/mol],Tm [2] [°C]
GACCTCGGAAACGAAGTC (((.(((....))).))),-24.9,34.7
GCGTTACCACGC ((((....)))),-24.2,52.8
GCCCAGGCGAAAGCCGGC (((..(((....)))))),-10.1,62
GGTACTGGAAACAGTGTC (..((((....))))..),-13.9,28.9
GTCACTTCGAAAGAAGAC (((..(((....)))))),-8.67,26.7
GTCACGGGAAACCGCGAC (((.(((....))).))),-30.4,50.8
GGTGATGGAAACACCACC ((((.((....)).)))),-23.8,46.6
GGTACCGAAAGGTCCACC ((((((....)))..))),-13.3,41.3
GATCAAACCATTGATC ((((((....)))))),-31.2,42.1
GCTGGCGGAAACGCTGGC ((..(((....)))..)),-32.7,53.7
GCAGATACGAAAGTATGC (((..(((....)))))),-22.3,36.5
GTTTTTCGAAAGAAGAAC (((.(((....))).))),-32.5,37.3
TGTTGGAAACAACA (((((....))))),-18.5,42.9
GAAGCGCCGAAAGGCTTC (((..(((....)))))),-10.5,32.3
GGGCACGAAAGTGACCCC ((((((....)))..))),-10.3,68.5
GCGGGGCGAAAGCTACGC (((..((....))..))),-27.3,68.6
GCACGTCGAAAGACTGC (((.(((....)))))),-27.5,56.5
GCACGGCGAAAGCGATGC (((..((....))..))),-18.2,47.2
GATCTAATGGTAGATC ((((((....)))))),-27,35.4
GCAGACGGAAACACCTGC ((((..(....)..)))),-18.1,28.6
GAGCTGCCGAAAGGCCTC (((..(((....)))))),-11.3,32.7
GAAATAGAAATATTTC ((((((....)))))),-21.9,32.7
GAATAGCGAAAGCTTTTC (((.(((....))).))),-20.6,36.6
GCACTCGAAAGAGTCTGC ((((((....)))..))),-19.2,40.1

Sequence,folding enthalpy [1] [kcal/mol],Tm [2] [°C]
GATCCTCTCGAGGATC ((((((....)))))),-42.4,58
GTGAGTGGAAACACTTAC ((.((((....)))).)),-28.8,44.8
GCGATTCTCGC ((((...)))),-21.7,52
GATCGAGAGTTCGATC ((((((....)))))),-36.7,50.5
GAGAAGCGAAAGCTACTC (((.(((....))).))),-28.8,49.9
GCGAAGGGAAACCTTTGC ((.((((....)))).)),-34.6,49.8
GCCGTGGGAAACCATGGC (((.(((....))).))),-43.5,59.4
GATCATCCCATGATC ((((((...)))))),-38.4,50.4
GCACATGGAAACATGCAC (..((((....))))..),-15.2,28.2
GATCACAACGTGATC ((((((...)))))),-34.4,61.3
CGTTGCGGAAACGCTACG (((.(((....))).))),-33.4,56
GCTGAGCGAAAGCTACGC ((..(((....)))..)),-16.3,44.4
GATCAGTGGTCTGATC ((((((....)))))),-35.7,51.6
CGCTACGGAAACGTTGCG (((.(((....))).))),-38.7,56.3
GCCATAACGAAAGTTGGC (((..(((....)))))),-30.9,49.3
GCAATGCGAAAGCCTCGC ((.(.((....)).).)),-10.9,31.5
GTGCGGGGAAACCTGCAC ((((.((....)).)))),-29.3,58.7
GATCATCTCGATGATC ((((((....)))))),-50.6,54.6
GCTGCGCGAAAGCTTAGC (((..((....))..))),-20.5,39.6
GACGCCCGAAAGGGAGTC (((.(((....))).))),-32.8,66.7
GATCGGTAATCCGATC ((((((....)))))),-40.8,57.3
